STEP block = blocks human striatal-enriched tyrosine phosphatase. recombinant STEP, OMFP fluorogenic substrate, fluorescence. inhibition, % at 20 µM. 0.25% of 360,000 active. AID 588621;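 active = inhibition at 20 µM, scaled per plate between control wells, above about 37%, limit read from the data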
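System: STEP phosphatase, cell-free reaction; Buffer or medium: Bis-Tris pH 6.0 buffer with DTT, detergent; Incubation: 20 min at room temperature, dark; Measured by: fluorescence, 480/540 nm.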
LMPTP inh = LMPTP (human) inhibition | P24666 | recombinant LMPTP-A, OMFP fluorogenic substrate, fluorescence intensity | inhibition, % at 20 µM | 0.22% of 360,000 active | AID 651560;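 active = compounds that cut the enzyme signal by at least half of the control window in the single-dose screen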
Target sequence (P24666 whole entry, looked up): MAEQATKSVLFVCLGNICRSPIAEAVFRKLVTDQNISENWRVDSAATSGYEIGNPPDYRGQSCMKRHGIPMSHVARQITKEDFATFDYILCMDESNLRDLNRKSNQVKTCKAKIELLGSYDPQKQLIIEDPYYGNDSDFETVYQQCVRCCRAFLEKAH
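Assay system: LMPTP-A enzyme. Input: 0.625 nM LMPTP-A final. Probe or stimulus: 400 µM OMFP. Compound dosing: single 20 µM dose. Schedule: 50 min dark incubation at room temperature. Detection: fluorescence intensity of OMFP turnover product. Read-out: percent inhibition versus substrate-only and uninhibited controls. Benchmarks: no-enzyme low control, uninhibited high control.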
CSN deneddyl inh = CSN deneddylation inhibition; Q92905; Purified CSN, SCF-Nedd8-OG deneddylation, fluorescence polarization; inhibition, % at 12.5 µM; AID 651999; 0.38% of 360,000 active;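 active = pattern-corrected inhibition above about 35%, with an unprinted fluorescence ratio check between 0.5 and 1.5, limit read from the data, passing the limit was not always enough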
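Material: purified human Csn5 enzyme expressed in HEK293T cells / Medium: Tris buffer pH 7.5, NaCl, DTT, Tween-20, trehalose, ovalbumin / Compound dosing: 12.5 µM single point / Schedule: 90 min incubation of compound, enzyme and substrate at room temperature / Signal: fluorescence polarization of the substrate / Control set: no-enzyme wells high, enzyme-with-substrate wells low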
DNMT1 inh = blocks human DNA methyltransferase DNMT1. DNMT1 molecular beacon, Hinp1I cleavage, fluorescence. 0.83% of 360,000 active. P26358. inhibition (reported as % activation of signal), % at 10 µM; in the data active = inhibition above about 50%
SUMO1-SIM PPI = SUMO1-SIM interaction modulation; P63165; SUMO1 binding to a labelled peptide, TR-FRET, 1 h; inhibition, % at 20 µM; 0.33% of 360,000 active; in the data active = inhibition above about 37%
Target sequence (P63165 whole entry, looked up): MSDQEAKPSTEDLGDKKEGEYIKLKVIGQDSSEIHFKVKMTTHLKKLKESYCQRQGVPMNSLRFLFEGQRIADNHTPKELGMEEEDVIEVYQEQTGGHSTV
Scp-1 inhibitor = inhibitors of human Scp-1 phosphatase; Recombinant Scp1, phosphopeptide, malachite green phosphate absorbance; inhibition, % at 20 µM; Q9GZU7; 0.88% of 340,000 active;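 active = inhibition above about 50% at 20 µM, limit read from the data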
Target sequence (Q9GZU7 76-261 limits assumed): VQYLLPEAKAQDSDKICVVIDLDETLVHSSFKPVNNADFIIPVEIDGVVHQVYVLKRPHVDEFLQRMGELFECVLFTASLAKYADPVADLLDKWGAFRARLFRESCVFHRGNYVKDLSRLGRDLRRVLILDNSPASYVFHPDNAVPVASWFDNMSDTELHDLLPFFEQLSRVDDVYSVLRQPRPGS
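Incubation: 45 min enzyme reaction at room temperature / System: truncated SCP-1 phosphatase (76-261aa) / Reagent: Phospho 17-mer peptide substrate / Buffer or medium: Acidic Tris acetate buffer with magnesium and detergent / Signal: absorbance at 630 nm / Doses: one concentration, 20 µM, with 1.0% DMSO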
Scp1 confirm = confirmation of human Scp-1 phosphatase inhibitors; inhibition, % at 20 µM; shares compounds with Scp-1 inhibitor; recombinant SCP-1 catalytic domain, phosphate release, malachite green absorbance; 61% of 2,500 active; AID 540281
MG interference = colorimetric interference in Scp-1 counter-screen; shares compounds with Scp-1 inhibitor; Colorimetric interference counterscreen, malachite green absorbance 630 nm; apparent inhibition (interference), % at 20 µM; 2,500 tested, under 10 active; AID 540313;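 note: compounds added after enzyme reaction finished so only phosphate colour detection is probed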
Scp-1 Tm shift = Scp-1 (human) binding by thermal shift | shares compounds with Scp-1 inhibitor | Recombinant SCP1, Sypro Orange thermal shift Tm | thermal shift relative to vanadate control, % at 40 µM | 25% of 1,500 active | AID 540329;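 active = substances whose mean melting-temperature shift, as a percentage of the reference inhibitor's shift, reaches about 5.3%, limit read from the data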
Of the large screens only hits and unclear results are named; the others gave an inactive call (follow-up assays come after a bar, where shown). A selection: hits, their analogues and other compounds. The true share with any hit is near 1.9%.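 Rule for the calls, unless noted: active = inhibition of at least 30% at 20 µM; inactive = the rest.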

COC(=O)C1=C(c2c(C)noc2C)C[C@@H]2CC[C@H]1N2C(=O)NCc1ccco1	none
CN1CCC(OC(=O)Cc2ccccc2)CC1	none
CCC(C)C1NC(=O)C(NC(=O)C(CC(C)C)N(C)C(=O)C2CCCN2C(=O)C(C)O)C(C)OC(=O)C(Cc2ccc(OC)cc2)N(C)C(=O)C2CCCN2C(=O)C(CC(C)C)NC(=O)[C@H](C)C(=O)[C@H](C(C)C)OC(=O)CC1O (stereo partly specified)	none
CCOC(=O)[C@]12Cc3cc(OC)ccc3[C@H]1N(Cc1ccccc1)C(=O)c1ccccc12	none
COc1ccc(C(=O)N/N=C/C23CC[C@@H](O)CC2(O)CC[C@@H]2[C@@H]3CCC3(C)C(C4=CC(=O)OC4)CCC23O)cc1 (stereo partly specified)	Scp-1 inhibitor 56 | Scp1 confirm inactive | MG interference inactive
COC(=O)C1=C(c2cccc(C#N)c2)C[C@@H]2CC[C@H]1N2C(=O)NCCO	Scp-1 inhibitor 71 | Scp1 confirm inactive | MG interference inactive
CCCC[N+]12CCC(CC1)C(=C(c1ccccc1)c1ccccc1)C2	Scp-1 inhibitor 98 | Scp1 confirm 86 | MG interference inactive | Scp-1 Tm shift inactive
COc1ccc2c3c1OC1C(O)C=CC4C(C2)[N+](C)(C)CCC341 (stereo unspecified)	Scp-1 inhibitor 89 | Scp1 confirm 78 | MG interference inactive | Scp-1 Tm shift inactive
C[C@]12CCC3C(CC[C@H]4C[C@@H](O)CC[C@]34C)C1C[C@@H](Br)[C@@H]2O (stereo partly specified)	Scp-1 inhibitor 59 (no result: STEP block, LMPTP inh, CSN deneddyl inh, DNMT1 inh, SUMO1-SIM PPI) | Scp1 confirm inactive | MG interference inactive
CC(=O)OC1CC[C@]2(C#N)[C@H]3CC[C@]4(C)[C@H](C5C=CC(=O)O5)CCC4(O)C3CCC2(O)C1 (stereo partly specified)	none
Cc1cccc(NC(=O)COC(=O)c2cc(C)n(C3CC3)c2C)c1	none
CCN(CC)P(c1n(C)cc[n+]1C)N(CC)CC	Scp-1 inhibitor 99 | Scp1 confirm 83 | MG interference inactive | Scp-1 Tm shift inactive
CCOC(=O)C1(c2ccccc2)Oc2ccccc2C(c2ccc(OC)cc2)=C1C(=O)OC (stereo unspecified)	Scp-1 inhibitor 97 | Scp1 confirm inactive | MG interference inactive
CC(C)Cc1[nH]c(=O)c(C#N)c2c1CCC2	Scp-1 inhibitor 87 | Scp1 confirm inactive | MG interference inactive
O=C(Nc1ccc(C(=O)O)cc1)Oc1ccc(N(CCCl)CCCl)cc1	none (no result: Scp-1 inhibitor)
CN1CC[C@]23c4c5ccc(O)c4OC2[C@H](O)C=CC3[C@H]1C5 (stereo partly specified)	none
CN1C(=O)C[N+]([O-])=C(c2ccccc2)c2cc(Cl)ccc21	none
CN(C)C(=O)OCc1n(C)cc[n+]1C	none
Cc1cc(C)c(S(=O)(=O)N2Cc3ccccc3-n3nncc3C2)c(C)c1	none (no result: Scp-1 inhibitor)
C[Se]C[C@@H](N)C(=O)O	Scp-1 inhibitor 68 | Scp1 confirm 31 | MG interference inactive | Scp-1 Tm shift inactive
C[N+]1(CC2COC(c3ccco3)O2)CCCCC1 (stereo unspecified)	Scp-1 inhibitor 109 | Scp1 confirm 84 | MG interference inactive | Scp-1 Tm shift inactive
C[N+]1(CC(COCc2ccccc2)OC(=O)Cc2ccccc2)CCOCC1 (stereo unspecified)	Scp-1 inhibitor 112 | Scp1 confirm 89 | MG interference inactive | Scp-1 Tm shift inactive
